Source: ChEMBL document CHEMBL1949657, “Chemical modification of the multitarget neuroprotective compound fisetin” (J Med Chem, 2012)
The source made the active and inactive calls.

Assays:
HT-22 [1] = experiment: Neuroprotective activity in mouse HT22 cells assessed as reduction in IAA-induced ischemia after 24 hrs by MTT assay; type: functional, cell-based
Outline: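 HT22 cells seeded at 5×10^3/well. Next day switched to DMEM + 7.5% DFCS with 20 μM IAA ± derivative doses for 2 h, then IAA-free medium with derivative for 20 h. MTT 2.5 μg/ml for 4 h at 37 °C, solubilised in DMF/SDS pH 4.7, A570 read. Controls for compound toxicity and assay interference. EC50 from dose series; tested twice, third time if EC50 < 1 μM.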

PC-12 = experiment: Neurotrophic activity in rat PC12 cells assessed as neurite outgrowth at 1 to 10 uM after 24 hrs; type: functional, cell-based
Outline: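 PC12 cells in N2 medium given derivatives (1–10 μM) for 24 h, fisetin 10 μM as positive control. 100 cells counted in each of three fields. A cell scored positive with ≥1 neurite longer than one cell-body diameter. Tested twice; positives tested a third time.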

[2] = Antioxidant activity against ABTS radical assessed as trolox equivalent after 4 mins by TEAC assay; type: functional
Outline: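 ABTS radical cation formed overnight with potassium persulfate and diluted to OD ~0.7 at 734 nm, then mixed with derivative in ethanol. Loss of A734 followed over 4 min. TEAC = slope of % absorbance inhibition vs concentration divided by the slope for Trolox.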

N9 = experiment: Antiinflammatory activity in mouse N9 cells assessed as reduction of LPS-induced microglial activation at 1 to 10 uM measured as nitrite level after 24 hrs by Griess reagent-based assay; type: functional; parameters: scale not given: the % may be the effect or the level left
Outline: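 N9 microglia in DME with 7.5% DFCS, given 10 μg/ml LPS alone or with derivatives (1–10 μM) for 24 h. Medium spun to remove floating cells, then nitrite measured with Griess reagent, 10 min at room temperature, absorbance 550 nm. Fisetin 10 μM as positive control. Tested twice; positives tested a third time.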

HT-22 [3] = experiment: Induction of Nrf2 expression in mouse HT22 cells from 1 to 4 hrs by immunoblotting; type: functional, cell-based
Outline: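 Nuclear extracts taken from untreated and derivative-treated cells at 1, 2 and 4 h. Equal protein run on 10% SDS-PAGE, blotted to nitrocellulose (Ponceau-S loading check). Probed with anti-Nrf2 (1/1000) and anti-β-actin, HRP secondary, chemiluminescence. Tested twice; positives tested a third time.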

HT-22 [4] = experiment: Neuroprotective activity against glutamate-induced GSH loss in mouse HT22 cells assessed as intracellular GSH level at 1 to 10 uM after 24 hrs; type: functional, cell-based
Outline: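 HT22 cells given derivatives (1–10 μM) with 5 mM glutamate. After 24 h, cell extracts analysed for total intracellular GSH by chemical assay. Fisetin 10 μM as positive control. Tested twice; positives tested a third time.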

Oryctolagus cuniculus = experiment: Neuroprotective activity in New Zealand white rabbit small clot embolism model assessed as reduction in stroke-induced behavioural deficits at 50 mg/kg, iv administered 5 mins post-embolization measured after 24 hrs; type: functional, organism-based; parameters: dose 50 mg/kg, route intravenous
HT-22 [5] = experiment: Ratio of fisetin EC50 to compound EC50 for neuroprotectivie activity in mouse HT22 cells; type: functional
[6] = Mus musculus, HT-22, 24 h, read-out: EC50

Row | EC50 (Oryctolagus cuniculus) [nM] | Compound | EC50 (HT-22 [1]; [6]) [nM] | Activity (PC-12) | Activity [2] [equiv] | Activity (N9) [%] | Activity (HT-22 [3]) | Activity (HT-22 [4]) | Ratio EC50 (HT-22 [5]) | EC50 (HT-22 [1]; ht-22)
1 | 2000 | O=c1c(O)c(-c2ccc(O)c(O)c2)oc2cc(O)ccc12 [FISETIN] | 3000 | Active | 3 | 80 | Active | Active |  | 
2 |  | O=C(/C=C/c1ccc(O)c(O)c1)c1ccc2ccccc2c1O | 80 | Active | 2.8 | 75 | Active | Active |  | 
3 |  | Cc1cc2oc(-c3ccc(N4CCCC4)cc3)c(O)c(=O)c2cc1C | 90 | Active | 2.4 | 0 | inactive | Active |  | 
4 |  | Cc1cc2oc(-c3ccc(N(C)C)cc3)c(O)c(=O)c2cc1C | 20 | inactive | 3 | 11 | inactive | Active |  | 
5 |  | COc1ccc(-c2oc3cc(C)c(C)cc3c(=O)c2O)cc1O | 20 | inactive | 1.74 | 72 |  | inactive | 10 | 
6 |  | O=c1c(O)c(-c2ccc(O)c(O)c2)oc2ccccc12 | 500 | Active | 2 | 80 | Active | Active | 6 | 
7 |  | COc1cc(-c2cc(=O)c3cc(C)c(C)cc3o2)ccc1O | 30 | inactive | 0.12 | 41 |  | inactive | 10 | 
8 |  | COc1ccc(/C=C/C(=O)c2cc(C)c(C)cc2O)cc1OCc1ccccc1 |  | Active | 0.12 | 70 | Active | Active |  | Not Active
9 |  | Oc1ccc(-c2cc(OC3CCCC3)c3ccccc3n2)cc1O [CMS-121] | 7 | Active | 0.4 | 82 | inactive | Active |  | 
10 |  | CN(C)c1ccc(-c2oc3c(ccc4ccccc43)c(=O)c2O)cc1 | 40 | inactive | 0.93 | 0 | inactive | Active |  | 
11 |  | O=c1c(O)c(-c2ccc(N3CCCC3)c(O)c2)oc2c1ccc1ccccc12 | 5 | Active | 2.1 | 50 | inactive | Active | 600 | 
12 |  | Cc1cc(O)c(C(=O)/C=C/c2ccc(O)c(O)c2)cc1C | 50 | Active | 2.7 | 94 | Active | Active |  | 
13 |  | COc1cc(-c2oc3cc(C)c(C)cc3c(=O)c2O)ccc1O | 40 | inactive | 1.89 | 77 |  | inactive | 10 | 
14 |  | COc1cc(-c2ccc(O)c(O)c2)nc2ccccc12 | 40 | inactive | 0.36 | 85 | inactive | Active | 75 | 
15 |  | Cc1cc2oc(-c3ccc(N4CCCC4)c(O)c3)c(O)c(=O)c2cc1C | 15 | Active | 2.79 | 21 | inactive | Active |  | 
